Screening data as filed in PubChem.
Rin1-Abl PPI inh – blocks binding of human Rin1 to Abl; P00519+Q13671; TR-FRET Rin1/Abl binding, biochemical; inhibition, % at 7.35 µM; 0.4% of 360,000 active; AID 588664; in the data active = inhibition above about 5%, passing the limit was not always enough
PG9 binder – PG9 antibody binding by small molecule; AID 624416; inhibition, % at 6.7 µM; TR-FRET gp120-PG9 antibody binding; 0.43% of 360,000 active; in the data active = inhibition above about 8.5%
TbMetRS inhib – blocks T. brucei methionyl-tRNA synthetase activity; purified T. brucei MetRS, ATP depletion, Kinase-Glo luminescence; inhibition, % at 11.9 µM; 0.4% of 360,000 active;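 active = inhibition above a per-plate cutoff of the control wells' mean inhibition plus 3 SD, cut at about 5.5% in these data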;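 also: 0% = DMSO wells median and 100% = median of wells with control inhibitor compound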
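Material – parasite MetRS enzyme · Medium – HEPES-MgCl2-KCl buffer plus DTT, spermine, BSA, pyrophosphatase · Reagent – ATP, methionine and E. coli bulk tRNA substrates · Times – 15 min enzyme-compound preincubation, 2 h reaction, 10 min detection, 25 °C · Measured by – luminescence of leftover ATP · Evaluation – percent inhibition relative to median high and low control wells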
Rev-erbA mod – Rev-erb alpha (human) modulation | AID 1259318 | Rev-erbα–FITC-DNA binding, fluorescence polarization, 90 min | 0.79% of 370,000 active | activity, % at 10 µM;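 active = activity above about 14%, limit read from the data; passing the limit was not always enough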;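 also: 0% = DMSO wells with 35 nM protein and 100% = DMSO wells with 750 nM protein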
Target sequence (P20393 whole entry, looked up): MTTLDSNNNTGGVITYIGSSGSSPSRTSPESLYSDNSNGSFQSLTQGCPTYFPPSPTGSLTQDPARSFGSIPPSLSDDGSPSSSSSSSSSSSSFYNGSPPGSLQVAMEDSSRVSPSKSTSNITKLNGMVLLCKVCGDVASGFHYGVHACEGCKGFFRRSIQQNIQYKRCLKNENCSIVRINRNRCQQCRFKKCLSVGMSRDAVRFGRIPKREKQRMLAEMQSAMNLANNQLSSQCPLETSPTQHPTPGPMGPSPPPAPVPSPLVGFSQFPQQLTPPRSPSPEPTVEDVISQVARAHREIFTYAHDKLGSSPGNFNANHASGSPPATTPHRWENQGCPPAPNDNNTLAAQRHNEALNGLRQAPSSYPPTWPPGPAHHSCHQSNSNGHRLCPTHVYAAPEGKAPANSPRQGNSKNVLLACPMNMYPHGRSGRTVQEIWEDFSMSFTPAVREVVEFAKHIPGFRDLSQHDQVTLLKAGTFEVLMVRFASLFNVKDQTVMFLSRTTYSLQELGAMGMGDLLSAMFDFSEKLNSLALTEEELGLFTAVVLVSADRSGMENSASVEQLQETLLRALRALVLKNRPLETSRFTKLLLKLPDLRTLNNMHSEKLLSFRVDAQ
Rin1 Abl conf – Rin1-Abl interaction inhibition confirmation. shares compounds with Rin1-Abl PPI inh. TR-FRET Rin1-Abl binding, purified proteins. inhibition, % at 7.35 µM. 49% of 1,300 active; in the data active = inhibition above about 6.5%
GFP quench-1 – counter-screen for Rin1-Abl inhibitors: GFP fluorescence quenchers; 8.5% of 1,300 active; inhibition, % at 6.75 µM; AID 602125; shares compounds with Rin1-Abl PPI inh; inhibitors/quenchers counterscreen; in the data active = inhibition above about 6.5%;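 also: ABL1-eGFP fusion protein alone without its partner RIN1-SBP; 0% = protein with vehicle and 100% = wells lacking protein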
GFP quench dose – counter-screen for Rin1-Abl inhibitors: GFP quenchers, dose response. shares compounds with Rin1-Abl PPI inh. GFP fluorescence interference/quenching counterscreen. IC50, µM. 230 tested, under 10 active. AID 602182;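 also: ABL1-eGFP fusion protein alone without its RIN1 binding partner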
GFP quench-2 – counter-screen for Rin1-Abl interaction inhibitors: GFP fluorescence quenching; shares compounds with Rin1-Abl PPI inh; GFP fluorescence quenching counterscreen, biochemical; IC50, µM; 25 tested, under 10 active
Numbers without * were called inactive; / = not tested or not shown. In the library only some 1.8% were active in any assay of this set; here they are far more common. Unless noted, no rule for the calls is given here.

SMILES | Rin1-Abl PPI inh | PG9 binder | TbMetRS inhib | Rev-erbA mod | Rin1 Abl conf | GFP quench-1 | others
COc1ccc(NC(=O)N2CCC(C(=O)c3ccc(F)cc3)CC2)cc1 | 0.0 | -0.9 | -0.1 | -0.6 | / | /
COC(=O)c1sc(-c2ccc(C(C)(C)C)cc2)cc1NC(=O)COCC(=O)O | 3.2 | 0.6 | -0.2 | -5.4 | / | /
O=C(COC(=O)CNC(=O)c1ccco1)NCCN1C(=O)CSC1=O | 5.0* | 0.6 | -1.7 | 4.3 | -2.1 | -0.8
CC(C)=CCc1c(O)ccc2c1OC(c1ccc(O)c(O)c1)CC2=O (configuration not stated) | 1.6 | -2.4 | 1.5 | 10.5 | / | /
CC(Oc1ccc(Cl)cc1Cl)C(=O)NNC(=O)c1cccnc1 (configuration not stated) | 8.9* | -1.3 | -0.5 | -10.5 | -2.1 | -0.6
CCCS(=O)(=O)N1CCN(Cc2ccccc2[N+](=O)[O-])CC1 | 9.5* | -1.1 | 1.4 | 2.9 | -0.1 | 0.1
O=C(Nc1ccn(CCCN2CCN(c3ncccn3)CC2)c(=O)n1)OCc1ccccc1 | 8.5* | -1.4 | 0.2 | 1.2 | 10.6* | -0.9
c1cncc(CNc2ncnc3ccc(-c4cccnc4)cc23)c1 | -2.2 | -1.5 | -0.1 | -0.6 | / | /
O=C(CC1SCCNC1=O)Nc1cccc(C(F)(F)F)c1 (configuration not stated) | 7.8* | -2.2 | -1.6 | -3.6 | 4.0 | -0.4
COC(=O)[C@]12C=CCN1[C@@H](c1ccc(C(F)(F)F)cc1)c1c(c3ccccc3n1S(=O)(=O)c1ccc(C)cc1)C2 | / | / | / | 0.1 | / | /
Oc1ccc(/C=N/N(c2ccccc2)c2ccccc2)c(O)c1O | 10.4* | -0.7 | 0.9 | -1.7 | 5.7 | 3.7
COc1ccc(N2CCN(C(=O)C3CCN(S(=O)(=O)c4ccc5c(c4)CC(C)N5C(=O)C4CC4)CC3)CC2)cc1 (configuration not stated) | / | -2.8 | / | -2.8 | / | /
Cc1ccc(CS/C(Nc2ccccc2C)=C(\C#N)C(=O)NCc2ccco2)c(C)c1 | 25.7* | 2.6 | -0.4 | -2.1 | 0.6 | 1.6
FC(F)(F)c1cccc(N2CCN(C3=Nc4ccccc4Sc4ccccc43)CC2)c1 | / | / | / | 3.9 | / | /
COC1(NC(=O)c2ccccc2)C(C)=CC(=O)C=C1C | -0.9 | 1.8 | 0.6 | 0.9 | / | /
CCCCCCCCn1c2c(c(=N)c3ccccc31)CCC2 | -1.3 | 0.8 | 4.0 | -0.1 | / | /
CCc1cccc(NC(=O)c2sc3nc4n(c(=O)c3c2C)CCC4)c1 | 10.4* | -1.1 | 0.1 | -5.1 | -3.2 | -0.2
COc1ccc(NC(=O)c2cc3sccc3n2Cc2ccc(F)cc2)cc1OC | 2.5 | 0.2 | 0.4 | 2.1 | / | /
CC(=O)Nc1ccc(CNc2nc(NC(C)C)nc3cc(-c4ccccc4)sc23)cc1 | -9.7 | -0.8 | 0.5 | -1.5 | / | /
CN(C(=O)CCc1nnc(-c2ccc(-c3ccccc3)cc2)o1)C1CCOCC1 | 8.8* | -2.7 | -0.6 | 0.5 | 0.2 | 1.7
COC(=O)c1ccc(C2C(C(=O)c3ccco3)=C(O)C(=O)N2CC2CCCO2)cc1 (configuration not stated) | -1.2 | 0.5 | 0.0 | -2.4 | / | /
O=C(O)CCCC(=O)Nc1cccc(-c2nc3ccccc3[nH]2)c1 | -3.6 | 2.3 | 0.1 | 1.8 | / | /
CNC(=O)CN(CCN(CCN(CC(=O)O)CC(=O)NC)CC(=O)O)CC(=O)O | / | / | / | -0.8 | / | /
CCCCNC(=O)Cn1c(=O)c2c(ncn2CCC(C)C)n(Cc2ccccc2)c1=O | 20.3* | -0.2 | 0.1 | 3.6 | -0.9 | -0.1
O=C(C1=C(O)C(=O)N(c2ncccn2)C1c1ccc(F)cc1)c1ccco1 (configuration not stated) | 1.0 | -1.0 | -0.3 | 2.8 | / | /
SMILES | Rin1-Abl PPI inh | PG9 binder | TbMetRS inhib | Rev-erbA mod | Rin1 Abl conf | GFP quench-1 | others
O=C(c1ccncc1)N1CCN(C2CCCCC2)CC1 | 10.0* | 0.3 | 0.3 | 3.5 | 1.2 | -1.0
O=C(NC1(O)C(=O)c2ccccc2C1=O)c1ccccc1 | 27.6* | -0.6 | 0.1 | 4.5 | 28.5* | 2.4 | GFP quench dose=>67.5
C/C(=N/Nc1ccc(C(=O)O)cc1)c1ccc(O)c(O)c1O | 28.7* | -24.2 | -0.7 | -1.7 | 31.8* | 8.4*
CN=c1scc(-c2cccs2)n1/N=C/c1ccc(O)c(O)c1O | 8.8* | -2.9 | -1.7 | 0.2 | 9.7* | 12.6*
O=C(NN=C1CCCCCC1)c1cc2ccccc2cc1O | 4.2 | -0.4 | 0.8 | 5.4 | / | /
COc1ccccc1CNC(=O)COC(=O)Cc1ccc(Br)cc1 | 1.6 | -1.3 | -0.2 | -0.7 | / | /
Cc1cccc(N/N=C/c2ccc(O)c(O)c2O)c1 | 25.5* | 1.0 | 0.3 | 3.1 | 22.9* | 12.6*
CCOC(=O)c1cccc(NS(=O)(=O)c2c(C)[nH]c(C)c2C(=O)N2CCCC2)c1 | -2.6 | 1.2 | -0.1 | 0.1 | / | /
COc1ccc(OC)c(NC(=O)CC2C(=O)NCCN2C(=O)Nc2cccc(Cl)c2)c1 (configuration not stated) | 9.2* | -4.1 | -0.5 | -1.3 | 13.5* | 1.1
CCN(CC)c1ccc(C=NN2CCCCCC2)cc1 | 32.8* | 0.7 | -0.1 | 4.2 | -2.1 | 0.6
CCN(CC)S(=O)(=O)c1ccc(C(=O)NCc2ccc3c(c2)OCO3)cc1 | 1.3 | -0.3 | -0.3 | -9.8 | / | /
COc1ccc(CNS(=O)(=O)c2ccccc2Br)c(OC)c1 | / | -1.1 | / | 5.0 | / | /
CSc1ccc(NC(=O)N2CCC(C(=O)c3ccc(F)cc3)CC2)cc1 | 7.4* | 1.0 | 0.0 | 0.9 | -1.3 | 0.1
CC1(c2nnc(-c3ccncc3)o2)CC(c2ccccc2)=NO1 (configuration not stated) | 18.8* | -1.1 | 0.1 | 0.8 | 24.0* | 1.0
COc1cc(OC)c2c(c1O)OC(c1ccccc1)CC2=O (configuration not stated) | 16.2* | -1.6 | -0.5 | -6.9 | 9.2* | 1.5
C#C[C@]1(OC(C)=O)CCC2C3CCC4=C/C(=N/O)CCC4C3CC[C@@]21CC (some centres not stated) | / | / | / | 8.1 | / | /
Oc1cccc(/C=N/NC(=S)NCCN2CCOCC2)c1O | 5.7* | -1.0 | 0.7 | -6.0 | -0.1 | -2.7
CC1(c2nnc(-c3ccncc3)o2)CC(c2ccc(Cl)cc2)=NO1 (configuration not stated) | 17.0* | 1.6 | 0.5 | 4.2 | 22.9* | -2.2
C[C@H]1[C@@H](OC(=O)NC2CCC2)CC[C@@]23CCCN2C(=O)CCC[C@@H]13 | / | / | / | -6.9 | / | /
Cc1nc2ccccc2n1S(=O)(=O)c1cc(C(=O)O)ccc1Cl | 8.3* | -2.1 | -0.7 | -0.3 | -3.1 | 0.3
COc1ccc2oc(C(=O)NCC(c3ccco3)N(C)C)c(C)c2c1 (configuration not stated) | 40.3* | 3.6 | -0.2 | -9.1 | 44.7* | 1.6 | GFP quench dose=>67.6;GFP quench-2=>67.5
